Data reported in ChEMBL document CHEMBL3259573, “Optimization of 2-(3-(arylalkyl amino carbonyl) phenyl)-3-(2-methoxyphenyl)-4-thiazolidinone derivatives as potent antitumor growth and metastasis agents” (Eur J Med Chem, 2014).
Active and inactive are the calls of the source. No cut-off for these calls is given here.

Tests used:
A549 [1] = test: Antiproliferative activity against human A549 cells after 48 hrs by sulforhodamine B assay; format: functional, cell-based; conditions: A549, 48 h
How it was run: (§1)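 Cells kept in RPMI 1640 at 37 °C, 5% CO₂, and seeded 24 h before treatment, with DMSO as control. After 48 h, fixed with cold 50% TCA 1 h at 4 °C and stained with 0.4% SRB in 1% acetic acid for 10 min. Washed five times with 1% acetic acid, dye solubilized in 10 mM Tris base, OD read at 515 nm.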

MDA-MB-231 [2] = test: Antiproliferative activity against human MDA-MB-231 cells after 48 hrs by sulforhodamine B assay; format: functional, cell-based; conditions: MDA-MB-231, 48 h; how it was run: as §1
MDA-MB-231 [3] = test: Cell cycle arrest in human MDA-MB-231 cells assessed as accumulation at G2/M phase at 1 uM by propidium iodide staining-based FACS analysis relative to control; format: functional
A549 [4] = test: Cell cycle arrest in human A549 cells assessed as accumulation at G2/M phase at 1 uM by propidium iodide staining-based FACS analysis relative to control; format: functional
MDA-MB-231 [5] = test: Induction of apoptosis in human MDA-MB-231 cells at 0.1 to 1 uM after 48 hrs by annexin V-FITC and propidium iodide staining-based flow cytometric analysis; format: functional, cell-based
How it was run: (§2)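 Treatment 48 h. Cells washed with cold PBS, resuspended in binding buffer, stained with Annexin V-FITC/PI 15 min. 10,000 stained cells per sample analyzed by flow cytometry.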

A549 [6] = test: Induction of apoptosis in human A549 cells at 0.1 to 1 uM after 48 hrs by annexin V-FITC and propidium iodide staining-based flow cytometric analysis; format: functional, cell-based; how it was run: as §2
MDA-MB-231 [7] = test: Antimetastatic activity against human MDA-MB-231 cells assessed as inhibition of cell migration after 24 hrs by wound healing assay; format: functional, cell-based; conditions: for IC50: MDA-MB-231, 24 h
How it was run: (§3)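 Cells grown at 37 °C in complete RPMI 1640 to 80–90% confluence, then serum-starved 12 h. Monolayer scraped with pipette tip, washed twice with PBS, refed complete RPMI 1640 with compound (0.5 or 0.05 uM per legend). Incubated 24 h at 37 °C, then fixed and photographed. Migrated cells counted manually, inhibition expressed relative to untreated (100%). Three independent experiments, 95% CI.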

MDA-MB-231 [8] = test: Antimetastatic activity against human MDA-MB-231 cells assessed as inhibition of cell migration after 10 to 12 hrs by transwell assay; format: functional, cell-based
How it was run: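 MDA-MB-231 cells (5 × 10⁴) in serum-free medium placed in upper chamber, 10% FBS medium below; compound at fixed concentrations in both chambers. Migration approximately 10 h (legend says 12 h). Non-migrated cells swabbed off, migrated cells fixed in paraformaldehyde 1 h, stained 0.1% crystal violet, counted in 7–8 random fields. Three independent experiments, means with 95% confidence intervals.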

A549 [9] = test: Antitumor activity against human A549 cells xenografted in nude mouse assessed as reduction in tumor volume at 5 to 10 mg/kg/day, ip for 28 days; format: functional, organism-based
A549 [10] = test: Antitumor activity against human A549 cells xenografted in nude mouse assessed as reduction in tumor weight at 5 to 10 mg/kg/day, ip for 28 days; format: functional, organism-based
Mus musculus [11] = test: Toxicity in nude mouse xenografted with human A549 cells assessed as change in body weight at 5 to 10 mg/kg/day, ip for 28 days; format: organism-based; design: route intraperitoneal; conditions: in vivo, 672 h
MDA-MB-231 [12] = test: Antimetastatic activity against luciferase-labeled human MDA-MB-231 cells xenografted in ip dosed nude mouse assessed as reduction in development of lung metastasis administered 1 week prior to tumor implantation measured after 21 days by bioluminescence assay; format: functional, organism-based
How it was run: (§4)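 Nude mice randomized into 3 groups (n = 6) and given DMSO or compound at 1.0 or 5.0 mg/kg/day by intraperitoneal injection. Dosing started one week before tail-vein injection of 1 × 10⁶ firefly luciferase-expressing MDA-MB-231 cells in PBS and continued 21 days. Lung metastasis read by bioluminescence photon flux; survival by Kaplan–Meier analysis.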

MDA-MB-231 [13] = test: Antimetastatic activity against luciferase-labeled human MDA-MB-231 cells xenografted in nude mouse assessed as reduction in development of lung metastasis at 1 to 5 mg/kg/day, ip administered 1 week prior to tumor implantation measured after 21 days by bioluminescence assay; format: functional, organism-based; conditions: TDE = time-dependent effect; how it was run: as §4
MDA-MB-231 [14] = test: Antimetastatic activity against luciferase-labeled human MDA-MB-231 cells xenografted in nude mouse assessed as reduction in photon flux in lungs at 5 mg/kg/day, ip administered 1 week prior to tumor implantation measured after 21 days by bioluminescence assay relative to control; format: functional; design: scale not given: the % may be the effect or the level left; conditions: route intraperitoneal; how it was run: as §4
MDA-MB-231 [15] = test: Antimetastatic activity against luciferase-labeled human MDA-MB-231 cells xenografted in nude mouse assessed as increase in mouse survival at 1 to 5 mg/kg/day, ip administered 1 week prior to tumor implantation measured after 21 days; format: functional, organism-based; how it was run: as §4
Mus musculus [16] = test: Toxicity in nude mouse xenografted with luciferase-labeled human MDA-MB-231 cells assessed as change in body weight at 1 to 5 mg/kg/day, ip administered 1 week prior to tumor implantation measured after 21 days; format: organism-based; design: route intraperitoneal; conditions: in vivo, 504 h
MDA-MB-231 [17] = test: Antimetastatic activity against human MDA-MB-231 cells assessed as inhibition of cell migration at 0.5 uM after 24 hrs by wound healing assay; format: functional, cell-based; how it was run: as §3

Row | IC50 (A549 [1]) | IC50 (MDA-MB-231 [2]) | SMILES | also measured
1 | > 50 µM | > 50 µM | COc1ccccc1N1C(=O)CSC1Cc1ccccc1 (stereo not drawn) | 
2 | 0.21 µM | 0.23 µM | COc1ccccc1N1C(=O)CSC1c1cccc(C(=O)NCCc2ccc(Br)cc2)c1 (stereo not drawn) | Activity (MDA-MB-231 [3]): 48.34%; Activity (A549 [4]): 42.4%; Activity (MDA-MB-231 [5]): inactive; Activity (A549 [6]): inactive; IC50 (MDA-MB-231 [7]): < 0.05 µM; IC50 (MDA-MB-231 [8]): 0.01 µM; inhibition (MDA-MB-231 [8]): Dose-dependent effect; Activity (A549 [9]): Active; Activity (A549 [10]): Active; Activity (Mus musculus [11]): Non-toxic; Activity (MDA-MB-231 [12]): Dose-dependent effect; Activity (MDA-MB-231 [13]): tde; Activity (MDA-MB-231 [14]): 96.5%; Activity (MDA-MB-231 [15]): Active; Activity (Mus musculus [16]): Toxic
3 | 48.5 µM | > 50 µM | COc1ccccc1N1C(=O)CSC1c1ccc(Br)cc1 (stereo not drawn) | 
4 | 13.7 µM | 32.6 µM | O=C1CSC(c2cccc(Br)c2)N1c1ccccc1O (stereo not drawn) | 
5 | > 50 µM | > 50 µM | COc1ccccc1N1C(=O)CSC1c1ccccc1 (stereo not drawn) | 
6 | 37.6 µM | > 50 µM | CN(C)c1ccccc1N1C(=O)CSC1c1cccc(Br)c1 (stereo not drawn) | 
7 | 31.6 µM | 12.3 µM | COc1ccccc1N1C(=O)CSC1c1cccc(C(=O)NCCCc2ccccc2)c1 (stereo not drawn) | 
8 | 0.13 µM | 0.05 µM | COc1ccc(CCNC(=O)c2cccc(C3SCC(=O)N3c3ccccc3OC)c2)cc1 (stereo not drawn) | inhibition (MDA-MB-231 [7]): Active
9 | > 50 µM | > 50 µM | COc1cccc(C2SCC(=O)N2c2ccccc2OC)c1 (stereo not drawn) | 
10 | 14.4 µM | > 50 µM | COc1ccccc1N1C(=O)CSC1c1cccc(CBr)c1 (stereo not drawn) | 
11 | 22.6 µM | > 50 µM | CNc1ccccc1N1C(=O)CSC1c1cccc(Br)c1 (stereo not drawn) | 
12 | 9.95 µM | 27 µM | O=C1CSC(c2cccc(Br)c2)N1c1cc(Cl)ccc1O (stereo not drawn) | inhibition (MDA-MB-231 [17]): inactive
13 | > 50 µM | > 50 µM | COc1ccccc1N1C(=O)CSC1c1cccs1 (stereo not drawn) | 
14 | 11.3 µM | 43 µM | COc1ccccc1N1C(=O)CSC1c1cccc([N+](=O)[O-])c1 (stereo not drawn) | 
15 | 0.16 µM | 0.18 µM | COc1ccccc1N1C(=O)CSC1c1cccc(C(=O)NCCc2ccc(Cl)cc2)c1 (stereo not drawn) | IC50 (MDA-MB-231 [7]): < 0.05 µM; IC50 (MDA-MB-231 [8]): 0.01 µM; inhibition (MDA-MB-231 [8]): Dose-dependent effect
16 | 0.96 µM | > 25 µM | COc1ccccc1N1C(=O)CSC1c1cccc(C(=O)NCCc2ccccc2)c1 (stereo not drawn) | inhibition (MDA-MB-231 [7]): Active
17 | > 50 µM | > 50 µM | COc1ccccc1N1C(=O)CSC1c1ccncc1 (stereo not drawn) | 
18 | 20.7 µM | > 50 µM | O=C1CSC(c2cccc(Br)c2)N1CCc1ccccc1 (stereo not drawn) | 
19 | > 50 µM | > 50 µM | C=CCN(CC=C)C(=O)c1cccc(C2SCC(=O)N2c2ccccc2OC)c1 (stereo not drawn) | 
20 | > 50 µM | > 50 µM | COc1ccccc1N1C(=O)CSC1c1cccc(F)c1 (stereo not drawn) | 
21 | 31.5 µM | > 50 µM | COc1ccccc1N1C(=O)CSC1c1ccccc1Br (stereo not drawn) | 
22 | > 50 µM | 47.5 µM | COc1cccc(N2C(=O)CSC2c2cccc(Br)c2)c1 (stereo not drawn) | 

Row | IC50 (A549 [1]) | IC50 (MDA-MB-231 [2]) | SMILES | also measured
23 | > 50 µM | > 50 µM | O=C1CSC(c2cccc(Br)c2)N1c1ccc(O)cc1 (stereo not drawn) | 
24 | 0.72 µM | 1.77 µM | COc1ccccc1N1C(=O)CSC1c1cccc(C(=O)NCCc2ccc(O)cc2)c1 (stereo not drawn) | inhibition (MDA-MB-231 [7]): Active
25 | > 50 µM | > 50 µM | O=C1CSC(c2cccc(Br)c2)N1c1nccs1 (stereo not drawn) | 
26 | > 50 µM | > 50 µM | COc1ccccc1N1C(=O)CSC1c1ccc2ccccc2n1 (stereo not drawn) | 
27 | 14.8 µM | 17.1 µM | COc1ccc(N2C(=O)CSC2c2cccc(Br)c2)c(OC)c1 (stereo not drawn) | 
28 | 0.29 µM | 23.1 µM | COC(=O)c1cccc(C2SCC(=O)N2c2ccccc2OC)c1 (stereo not drawn) | 
29 | > 50 µM | > 50 µM | CCN(CC)C(=O)c1cccc(C2SCC(=O)N2c2ccccc2OC)c1 (stereo not drawn) | 
30 | 8.98 µM | 18 µM | CCOc1ccc(N2C(=O)CSC2c2cccc(Br)c2)cc1 (stereo not drawn) | 
31 | 0.47 µM | 1.36 µM | COc1ccccc1N1C(=O)CSC1c1cccc(C(=O)NCCc2ccc(F)cc2)c1 (stereo not drawn) | 
32 | 8.18 µM | 13.9 µM | COc1ccccc1N1C(=O)CSC1c1cccc(Cl)c1 (stereo not drawn) | 
33 | > 50 µM | > 50 µM | COc1ccccc1N1C(=O)CSC1c1cccc(O)c1 (stereo not drawn) | 
34 | 37.1 µM | 17.7 µM | O=C1CSC(c2cccc(Br)c2)N1c1cccc(O)c1 (stereo not drawn) | 
35 | > 25 µM | > 25 µM | COc1ccccc1N1C(=O)CSC1c1cccc(C(=O)Nc2ccccc2)c1 (stereo not drawn) | 
36 | > 50 µM | > 50 µM | O=C1CSC(c2cccc(Br)c2)N1c1ccccc1 (stereo not drawn) | 
37 | 1.87 µM | 4.52 µM | COc1ccccc1N1C(=O)CSC1c1cccc(Br)c1 (stereo not drawn) | 
38 | > 50 µM | > 50 µM | O=C1CSC(c2cccc(Br)c2)N1c1ncccn1 (stereo not drawn) | 
39 | 8.52 µM | 13.9 µM | COc1ccccc1N1C(=O)CSC1c1cccc(C(=O)NCCc2ccccc2Br)c1 (stereo not drawn) | 
40 | 43.7 µM | > 50 µM | O=C1CSC(c2cccc(Br)c2)N1c1cccc([N+](=O)[O-])c1 (stereo not drawn) | 
41 | > 50 µM | > 50 µM | COc1ccccc1N1C(=O)CSC1c1cccc(C(=O)N2CCCCC2)c1 (stereo not drawn) | 
42 | 5.06 µM | > 25 µM | COc1ccccc1N1C(=O)CSC1c1cccc(C(=O)NCc2ccccc2)c1 (stereo not drawn) | 
43 | > 50 µM | > 50 µM | COc1ccccc1N1C(=O)CSC1c1cccc(C(=O)O)c1 (stereo not drawn) | 
